Reference: ChEMBL document CHEMBL5338743, “Identification of a Selective SCoR2 Inhibitor That Protects Against Acute Kidney Injury” (J Med Chem, 2023)
Activity calls are given as the source filed them. No cut-off for these calls is given here.

Experiments:
Mus musculus [1] = assay: In vivo inhibition of SCoR2 in C57BL/6J mouse assessed as reduction in SNO-CoA metabolic activity in spleen at 120 mg/kg body weight, ip administered as single dose into abdomen measured after 18 hrs; format: functional, organism-based
Summary of the method: (§1)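 Single i.p. injection into the mouse abdomen, DMSO vehicle; organs collected 18 h later. Tissues homogenized in 50 mM phosphate pH 7.0, 150 mM NaCl, EDTA/DTPA, then clarified; lysate started reactions with 200 μM SNO-CoA and 100 μM NADPH, 2 min, NADPH loss monitored, in triplicate. Compared with vehicle and SCoR2−/− kidneys.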

Mus musculus [2] = assay: Protection against ischemia/reperfusion induced acute kidney injury in mouse assessed as reduction in serum creatinine level at 120 mg/kg, ip pretreated for 18 hrs followed by kidney injury surgery and measured after 24 hrs; format: functional, organism-based; conditions: time 42.0 hrs
Summary of the method: (§2)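 Male mice (9–11 weeks, 25–28 g) given i.p. dose 18 h before ischemia–reperfusion AKI surgery under isoflurane; serum taken 24 h after reperfusion. Creatinine and BUN measured by a clinical laboratory; DMSO-treated controls.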

Mus musculus [3] = assay: Protection against ischemia/reperfusion induced acute kidney injury in mouse assessed as reduction in blood urea nitrogen level at 120 mg/kg, ip pretreated for 18 hrs followed by kidney injury surgery and measured after 24 hrs; format: functional, organism-based; conditions: time 42.0 hrs; summary of the method: as §2
[4] = Renal toxicity in mouse assessed as effect on anatomy of medulla at 120 mg/kg, ip treated for 18 hrs under basal conditions by H and E staining based analysis; format: organism-based; conditions: in vivo
Summary of the method: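 Sham-operated mice given 120 mg/kg i.p. or vehicle; kidney cortex and medulla examined by H&E staining.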

Mus musculus [5] = assay: In vivo inhibition of SCoR2 in C57BL/6J mouse assessed as reduction in SNO-CoA metabolic activity in lung at 120 mg/kg body weight, ip administered as single dose into abdomen measured after 18 hrs; format: functional, organism-based; summary of the method: as §1
Mus musculus [6] = assay: In vivo inhibition of SCoR2 in C57BL/6J mouse assessed as reduction in SNO-CoA metabolic activity in brain at 120 mg/kg body weight, ip administered as single dose into abdomen measured after 18 hrs; format: functional, organism-based; summary of the method: as §1
[7] = Drug uptake in mouse serum at 120 mg/kg body weight, ip measured at 24 hrs post injection by HPLC/mass spectrometry analysis; format: ADME, organism-based; conditions: in vivo
Summary of the method: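 Serum collected 24 h after i.p. injection; compound level measured by HPLC/mass spectrometry.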

Mus musculus [8] = assay: Protection against ischemia/reperfusion induced acute kidney injury in mouse assessed as reduction in loss of brush borders at 120 mg/kg, ip pretreated for 18 hrs followed by kidney injury surgery and measured after 24 hrs by H and E staining based analysis; format: functional, organism-based; conditions: time 42.0 hrs
Summary of the method: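 Mice dosed i.p. 120 mg/kg 18 h before I/R surgery, kidneys harvested 24 h later, H&E-stained. Tubular lysis, brush-border loss and luminal debris scored 0–2 over more than five fields per animal; n=5 mice per group, vehicle controls.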

[9] = target: Aldo-keto reductase family 1 member B1 (Homo sapiens, UniProt P15121); assay: Inhibition of C-terminal 6His-tagged human recombinant AKR1B1 expressed in Escherichia coli BL21-CodonPlus competent cells using methyl glyoxylate as substrate incubated for 2 mins in presence of NADPH
Summary of the method: (§3)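 Purified enzyme at 200 nM (SCoR2 with 100 μM SNO-CoA; AKR1B1 with 100 μM methylglyoxylate) in 50 mM phosphate pH 7.0 with serial inhibitor dilutions; started with 100 μM NADPH, 2 min. Rate from 340 nm decrease, normalized to 20 nM protein activity; IC50 fitted, n=3. Selectivity taken as AKR1B1/SCoR2 IC50 ratio.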

[10] = target: T1, Aldo-keto reductase family 1 member A1 (Homo sapiens, UniProt P14550); assay: Inhibition of C-terminal 6His-tagged human recombinant SCoR2 AKR1A1 expressed in Escherichia coli BL21-CodonPlus competent cells using SNO-CoA as substrate incubated for 2 mins in presence of NADPH; summary of the method: as §3
T1 sequence (P14550 whole entry): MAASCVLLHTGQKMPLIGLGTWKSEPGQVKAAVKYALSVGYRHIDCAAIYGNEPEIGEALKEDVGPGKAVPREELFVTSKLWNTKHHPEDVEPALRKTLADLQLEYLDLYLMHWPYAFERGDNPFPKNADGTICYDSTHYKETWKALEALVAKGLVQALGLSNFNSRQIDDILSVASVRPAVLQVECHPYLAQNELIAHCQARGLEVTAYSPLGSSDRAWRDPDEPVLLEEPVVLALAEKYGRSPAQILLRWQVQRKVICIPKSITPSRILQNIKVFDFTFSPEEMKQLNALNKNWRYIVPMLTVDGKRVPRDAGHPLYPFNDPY

- Drug uptake [7]: Active
- IC50 [9]: 903 nM
- IC50 [10]: 93 nM
Structure (SMILES): O=C1NC(=O)C2(N1)c1ccccc1-c1ccc(C3CC3)cc12 (stereo not given)
- inhibition (Mus musculus [1]): Active
- Activity (Mus musculus [2]): Active
- Activity (Mus musculus [3]): Active
- Activity [4]: Non-Toxic
- inhibition (Mus musculus [5]): Active
- inhibition (Mus musculus [6]): inactive
- Activity (Mus musculus [8]): Active
